Measured values collected from several papers.
Protocols differ between the studies behind these lines.
Target: Serine/threonine-protein kinase PLK1 (PLK1, Homo sapiens, UniProt P53350)

With CNC(=O)[C@@H]1CC[C@@H](n2c(-c3ccc4cnccc4c3)nc3ccc(C(=O)NCc4cccc(C(N)=O)c4)cc32)C1 the remaining binding was 100% (binding, competition with immobilised ligand; 1 µM).
For CN(C(=O)c1ccccc1)c1cc(N(C)c2ccc3c(c2)CCc2ccc(C(=O)NCCN4CCOCC4)cc2C3=O)ccc1F, the remaining binding was 100% (cell-free assay, competition with immobilised ligand; 1 µM).
With CC(C)(C)c1ccc(-c2nc(CBr)nn2-c2cccc(O)c2)cc1 the remaining binding was 84% (cell-free assay, competition with immobilised ligand; 10 µM).
For C[C@H]1CCN(c2nccc(-c3cnn4ncccc34)n2)C1, the remaining binding was 100% (binding; 1 µM).
With O=C(NCC1CCOCC1)c1n[nH]cc1NC(=O)c1c(F)cccc1F the remaining binding was 90% (binding, competition with immobilised ligand; 1 µM).
The remaining binding of O=C(c1ccc(Nc2nccc(-c3cc4ccccc4s3)n2)cc1)N1CCC(N2CCCC2)CC1 is reported as 89% (binding, competition with immobilised ligand; 1 µM).
CS(=O)(=O)NCC[C@H](NC(=O)c1cncc2c1cnn2-c1ccc(F)cc1)c1ccnc(S(C)(=O)=O)c1 gave a remaining binding of 100% (cell-free assay, competition with immobilised ligand; 1 µM).
COc1cnc(Nc2cccc(S(N)(=O)=O)c2)nc1N1CCN(c2ccccc2)C(=O)C1 gave a remaining binding of 80% (binding, competition with immobilised ligand; 1 µM).
For N[C@@H]1CCN(c2nccc(-c3cnn4ncccc34)n2)C1, the remaining binding was 100% (binding; 1 µM).
The remaining binding of C[C@@H](c1ccc(-n2cnc3c(N)ncnc32)cc1)N1CCc2nn(C)c(Cc3ccccc3)c2C1=O is reported as 86% (binding, competition with immobilised ligand; 0.1 µM).
With CCC(=O)N[C@@H]1CC[C@H](C(=O)N(C)c2ccc(-c3nc4ccccc4o3)cc2)C1 the remaining binding was 95% (cell-free assay, competition with immobilised ligand; 1 µM).
The remaining binding of CNC(=O)c1ccccc1Nc1cc(Nc2ccc(N3CCOCC3)cc2OC)ncc1C(F)(F)F is reported as < 10% (binding, competition with immobilised ligand; 1 µM).
The remaining binding of C[C@@H]1CN(c2ccc3ncc(-c4ccc5[nH]nc(C6CC6)c5c4)n3n2)C[C@H](C)O1 is reported as 96% (binding, competition with immobilised ligand; 0.5 µM).
With O=C(NCc1ncc(C(F)(F)F)cc1Cl)c1ccc2c(c1)C1(CCS(=O)(=O)CC1)[C@H](C1CC1)N2S(=O)(=O)c1ccc(F)cc1 the remaining binding was 86% (cell-free assay, competition with immobilised ligand; 1 µM).
For c1cncc(-c2cccc(Nc3nccc(NC4CCCCC4)n3)c2)c1, the remaining binding was 78% (binding, competition with immobilised ligand; 10 µM).
Cc1cnn2ncc(-c3ccnc(N(C)C)n3)c2c1 gave a remaining binding of 84% (binding; 1 µM).
With C[C@@H](c1cccc(C#N)c1)n1cc(Cl)cc(C(N)=O)c1=N the remaining binding was 98% (cell-free assay, competition with immobilised ligand; 1 µM).
Cc1cnc(Nc2ccc(C(=O)N3CCC(N4CCCC4)CC3)cc2)nc1-c1cc2ccccc2s1 gave a remaining binding of 37% (binding, competition with immobilised ligand; 1 µM).
F[C@@H]1CCN(c2nccc(-c3cnn4ncccc34)n2)C1 has a remaining binding of 100% (binding; 1 µM).
The remaining binding of N#Cc1ccc(Nc2ccc3[nH]c(=O)[nH]c3c2)c(Cl)c1 is reported as 100% (cell-free assay, competition with immobilised ligand; 1 µM).
C=CC(=O)N1CCC(C(=O)NCC(=O)N2CCN(c3nc(-c4cnc(N)nc4C(F)F)nc(N4CCOCC4)n3)CC2)CC1 has a remaining binding of 99% (binding, competition with immobilised ligand; 1 µM).
With CN(C)c1nccc(-c2cnc3ncccn23)n1 the remaining binding was 69% (binding; 1 µM).
The remaining binding of O=C(N[C@H]1CCCCC/C=C\C2C[C@@]2(C(=O)O)NC(=O)[C@@H]2C[C@@H](Oc3ccncc3)CN2C1=O)OC1CCCC1 (some centres unmarked) is reported as 71% (binding, competition with immobilised ligand; 1 µM).
For O=C(NCCCN1CCOCC1)c1ccc(Nc2nccc(-c3cc4ccccc4s3)n2)cc1, the remaining binding was 77% (binding, competition with immobilised ligand; 1 µM).
The remaining binding of Nc1cnc(N2CCc3cc(S(=O)(=O)Nc4c(F)cc(Cl)cc4F)cc(N4CCCC4=O)c32)nc1 is reported as 100% (cell-free assay, competition with immobilised ligand; 1 µM).
For CC1CCCN1c1nccc(-c2cnn3ncccc23)n1 (centres unmarked), the remaining binding was 100% (binding; 1 µM).
